The test system of assay [1] is CA46. Briefly: Cell cycle arrest in human CA46 cells assessed as accumulation at G2/M phase at 0.2 uM after 24 hrs using propidium iodide labeling by flow cytometry. It is filed as functional. For orientation: A flow cytometer gives signals particle by particle.
For assay [2], the system named is CA46. As to the kind of experiment: Ratio of IC50 for rat kangaroo Ptk2 cells to IC50 for human CA46 cells.
Assay [3] deals with PtK2. As to the kind of experiment: Effect on actin cytoskeleton in rat kangaroo PtK2 cells assessed as increase in binucleated cells at 0.3 to 3 uM after 24 hrs by immunofluorescence analysis. It is filed as functional, cell-based. Particulars: Potorous tridactylus. Summed up:
(§1)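 PtK2 cells were treated 24 h at 37 °C, then stained with FITC-anti-β-actin antibody (clone Ac-15) and DAPI. Cells were viewed under a 40× oil objective. FITC-phalloidin staining was also used.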

Assay [4] has as its system PtK2. As to the kind of experiment: Effect on actin cytoskeleton in rat kangaroo PtK2 cells assessed as increase in binucleated cells at 1 to 10 uM after 24 hrs by immunofluorescence analysis. It is filed as functional, cell-based. The conditions noted are these: Potorous tridactylus. Summed up:
as §1

Assay [5] concerns PtK2. As to the kind of experiment: Effect on actin cytoskeleton in rat kangaroo PtK2 cells assessed as thickening in microfilament at 0.3 uM after 24 hrs by immunofluorescence analysis relative to untreated control. The conditions noted are these: Potorous tridactylus. It is filed as functional, cell-based. In outline: as §1
In assay [6] the test system is PtK2. As to the kind of experiment: Effect on actin cytoskeleton in rat kangaroo PtK2 cells assessed as thickening in microfilament at 1.0 uM after 24 hrs by immunofluorescence analysis relative to untreated control. The class given is functional, cell-based. Particulars: Potorous tridactylus. Summed up: as §1
The subject of assay [7] is PtK2. Briefly: Effect on actin cytoskeleton in rat kangaroo PtK2 cells assessed as hairy appearance at 3 uM after 24 hrs by immunofluorescence analysis. It is filed as functional, cell-based. The conditions noted are these: Potorous tridactylus. In outline:
as §1

The test system of assay [8] is PtK2. As to the kind of experiment: Effect on actin cytoskeleton in rat kangaroo PtK2 cells assessed as hairy appearance at 10 uM after 24 hrs by immunofluorescence analysis. It is filed as functional, cell-based. Particulars: Potorous tridactylus. Summed up: as §1
Assay [9] in a line: Stimulation of rabbit muscle actin polymerization by centrifugation assay. The class given is tissue-based, Oryctolagus cuniculus, Muscle tissue. Summed up:
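Purified rabbit muscle actin with drug under nonpolymerizing conditions (no exogenous K+). Polymer was separated by centrifugation and supernatant protein measured. EC50 is the concentration reducing supernatant protein by 50% compared with a drug-free control. Three independent experiments were averaged. Total incubation plus processing time was 2.5 h.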

The species named for assay [10] is Oryctolagus cuniculus. Briefly: Stimulation of rabbit muscle actin polymerization assessed as light scattering at 10 to 50 uM by fluorimetry. Particulars: Muscle tissue. In outline: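 90° light scattering at 400 nm, 22 °C. Background read for 3 min, then drug in DMSO added, mixed, and followed about 15 min. PIB (2.5 M KCl, 100 mM MgCl2, 50 mM ATP) used as reference inducer.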

Assay [11] is filed under the species Oryctolagus cuniculus. As to the kind of experiment: Stimulation of rabbit muscle actin polymerization by electron microscopy. The conditions noted are these: Muscle tissue. Summed up:
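Samples of purified rabbit muscle actin with drug were examined by electron microscopy for filaments, in parallel with K+-induced controls. Low-speed centrifugation (20000g, 30 min, 22 °C) was used to test for bundled polymer.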

Assay [12] can be described thus: Displacement of FITC-phalloidin from rabbit muscle actin polymer after 1 hr by fluorescence analysis. The class given is tissue-based, Oryctolagus cuniculus, Muscle tissue. Summed up:
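Rabbit muscle actin and FITC-phalloidin were incubated 1 h at 22 °C in monomer buffer with 2 µL PIB per 100 µL. Drugs in DMSO were added for another 1 h at 22 °C, then the mixture was centrifuged and supernatant fluorescence read. EC50 is the concentration giving 50% of the maximal phalloidin-induced increase.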

The species named for assay [13] is Oryctolagus cuniculus. Briefly: Displacement of FITC-phalloidin from rabbit muscle actin polymer pretreated prior to FITC-phalloidin addition by fluorescence analysis. The conditions noted are these: Muscle tissue.
Assay [14] in a line: Antiproliferative activity against human NCI60 cells. It is filed as functional.
The test system of assay [15] is CA46. Briefly: Antiproliferative activity against human CA46 cells after 24 hrs. The conditions noted are these: CA46, 24 h. It is filed as functional, cell-based. In outline:
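CA46 Burkitt lymphoma cells are a suspension line. They were grown 24 h at 37 °C with drug, and cell number was the read-out. IC50 is the concentration giving 50% growth inhibition.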

Assay [16] in a line: Antiproliferative activity against rat kangaroo PtK2 cells after 48 hrs. The class given is cell-based. The conditions noted are these: Potorous tridactylus, PtK2, 48 h. Summed up: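 PtK2 kidney cells (Potorous tridactylis) are an attached line. They were exposed to drug for 48 h, and cell protein was the read-out of growth. IC50 was taken from the concentration response.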

The subject of assay [17] is Candida albicans. As to the kind of experiment: Antimicrobial activity against Candida albicans ATCC 14053 at 100 ug/disk by standard paper sensitivity disk-agar plate method. Particulars: read-out: IZ. It is filed as functional. In outline:
(§2)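 Agar disk diffusion with paper disks 6 mm in diameter, dose per disk as in line.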

Assay [18] relates to Candida albicans. Briefly: Antimicrobial activity against Candida albicans ATCC 14053 at 10 ug/disk by standard paper sensitivity disk-agar plate method. Particulars: read-out: IZ. The class given is functional. Summed up:
as §2

The subject of a further assay is Pseudomonas aeruginosa. Briefly: Antimicrobial activity against Pseudomonas aeruginosa ATCC 10145 by standard paper sensitivity disk-agar plate method. The class given is functional, organism-based. In outline:
(§3)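 Paper disks of 6 mm diameter placed on seeded agar plates; activity assessed by standard disk-agar sensitivity method.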

A further assay deals with Escherichia coli. As to the kind of experiment: Antimicrobial activity against Escherichia coli ATCC 1775 by standard paper sensitivity disk-agar plate method. The class given is functional, organism-based. Summed up: as §3
Assay [19] deals with Salmonella enterica subsp. enterica. Briefly: Antimicrobial activity against Salmonella choleraesuis subsp. choleraesuis ATCC 14028 by standard paper sensitivity disk-agar plate method. The class given is functional, organism-based. In outline: as §3
The subject of a further assay is Bacillus subtilis. Briefly: Antimicrobial activity against Bacillus subtilis ATCC 6051 by standard paper sensitivity disk-agar plate method. It is filed as functional, organism-based. Summed up: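 Paper disk on agar, disk diameter 6 mm.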
A further assay deals with Staphylococcus aureus. Briefly: Antimicrobial activity against Staphylococcus aureus ATCC 12600 by standard paper sensitivity disk-agar plate method. The class given is functional, organism-based. Summed up: as §3
Assay [20] has as its system PtK2. Briefly: Effect on actin cytoskeleton in rat kangaroo PtK2 cells assessed as reorganization and hypernucleation of actin assembly at 0.03 uM after 24 hrs by immunofluorescence analysis. It is filed as functional, cell-based. Particulars: Potorous tridactylus. Summed up: as §1
For assay [21], the system named is PtK2. As to the kind of experiment: Effect on actin cytoskeleton in rat kangaroo PtK2 cells assessed as retracted cytoplasm and spiky appearance at 3 uM after 24 hrs by immunofluorescence analysis. The class given is functional, cell-based. The conditions noted are these: Potorous tridactylus. Summed up:
as §1

Assay [22] concerns CA46. Briefly: Cell cycle arrest in human CA46 cells assessed as accumulation at G2/M phase at 1.0 uM after 24 hrs using propidium iodide labeling by flow cytometry. It is filed as functional. Summed up: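 CA46 human Burkitt lymphoma cells were treated with the drug for 24 h. Cellular DNA content was then labelled with propidium iodide and measured by flow cytometry. The read-out was the percentage of cells in G2/M phase, compared against an untreated control.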

The source made the active and inactive calls. No cut-off for these calls is given here.

As a reminder, the EC50 is the midpoint of the concentration-response curve. Read a low EC50 as higher potency in that assay. The GI50 is the concentration giving 50% growth inhibition. Low readings indicate greater sensitivity of the cells, high ones lower sensitivity of the cells. In general, IC50 refers to the concentration at which inhibition is half-maximal. Low values mean greater potency in that assay, high ones weaker potency in that assay. As to `CC(=O)O[C@@H]1c2nc(cs2)C(=O)O[C@@H](CCCC(C)(Cl)Cl)[C@H](C)C(=O)O[C@@H](C(C)(C)O)c2nc(cs2)C(=O)OC1(C)C` [HECTOCHLORIN], in the assay with CA46 [1], the Activity amounted to 37%. Moreover, the “Ratio IC50” value with CA46 [2] was found to be 10. Besides, the result in the assay on PtK2 [3], in the assay with PtK2 [4], in the assay on PtK2 [5], in the assay with PtK2 [6], in the assay on PtK2 [7] and in the assay on PtK2 [8] was Active. In the assay filed under Oryctolagus cuniculus [10], the outcome was Active. Also, the half-maximal effective concentration (EC50) in assay [9] was 20000 nM; in assay [12] it was over 60000 nM. Also, the result (in the assay filed under Oryctolagus cuniculus [11]; in the assay filed under Oryctolagus cuniculus [13]; with Pseudomonas aeruginosa; with Escherichia coli; in [19]; in the assay on Bacillus subtilis) was inactive. In addition, the result in the assay on Staphylococcus aureus was inactive. In assay [14], this compound had a concentration for 50% growth inhibition (GI50) of 5100 nM. For the same compound, the half-inhibitory concentration (IC50) was found to be 20 nM in the assay with CA46 [15] and 300 nM in assay [16]. Moreover, the zone of inhibition at 100 µg/disc with Candida albicans [17] came to 16 mm. Further, in the assay with Candida albicans [18], the zone of inhibition at 10 µg/disc was determined as 11 mm.
As to `C/C1=C\[C@H](C)C[C@H](C)OC(=O)C[C@H](c2ccc(O)cc2)NC(=O)[C@@H](Cc2c(Br)[nH]c3ccccc23)N(C)C(=O)[C@H](C)NC(=O)[C@@H](C)C1` [JASPAMIDE], the outcome with PtK2 [3], in the assay with PtK2 [4], with PtK2 [20], in the assay with PtK2 [21] and in the assay filed under Oryctolagus cuniculus [10] was Active. The compound further gave a half-maximal effective concentration (EC50) in assay [12] of 6500 nM. Besides, the IC50 with CA46 [15] was 30 nM; in assay [16], 300 nM.
On to `CC(C)[C@@H]1NC(=O)CNC(=O)[C@@H]2CSC(=N2)[C@H](C(C)(C)O)OC(=O)C(C)(C)[C@H](CCCC(C)(Cl)Cl)OC(=O)c2csc1n2` [LYNGBYABELLIN B], for which, in the assay on CA46 [22], the Activity came to 28%. Further, the outcome with PtK2 [3], in the assay on PtK2 [4], in the assay on PtK2 [5], with PtK2 [6], in the assay on PtK2 [7] and with PtK2 [8] was Active. In assay [9], the EC50 was over 50000 nM. Further, the results for the IC50 (with CA46 [15]; in [16]) were 100 nM and 1000 nM, respectively.

(Values after ChEMBL document CHEMBL1150591, “Structure and absolute stereochemistry of hectochlorin, a potent stimulator of actin assembly” (J Nat Prod, 2002).)
